The text below walks through data of ChEMBL document CHEMBL1142953, “Calcitonin gene-related peptide analogues with aza and indolizidinone amino acid residues reveal conformational requirements for antagonist activity at the human calcitonin gene-related peptide 1 receptor” (J Med Chem, 2007).

Activity calls are given as the source filed them. The rule behind the calls is not given here. Where a SMILES comes first, the peptide text is derived from it.

For assay [1], the target named is Calcitonin gene-related peptide type 1 receptor (Homo sapiens) (UniProt Q16602). Put plainly: Antagonist activity against human CGRP1 expressed in HEK293 cells assessed as inhibition of human alpha-CGRP-promoted cAMP production upto 100 uM. Format: functional, cell-based. In a few lines: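 HEK293 cells stably expressing CRLR, seeded at 5000 cells/well. Cells preincubated with peptide analogues for 15 min at 37 °C, then stimulated with 0.5 nM α-CGRP for 15 min at 37 °C. cAMP measured with a fluorescence-based kit. Peptides tested up to 100 µM. At least three independent experiments in triplicate, analysed by nonlinear curve fitting; mean ± SEM.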
In general terms: Cyclic AMP is a second messenger, typically raised through Gs and lowered through Gi signalling.

Assay [2] has the same target. Put plainly: Partial agonist activity at human CGRP1 expressed in HEK293 cells assessed by measuring cAMP production upto 1 uM. Format: functional, cell-based. In short, it runs like this: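 HEK293 cells stably expressing CRLR were exposed to CGRP27-37 analogues up to 1 µM without α-CGRP. cAMP production was measured with a fluorescence-based kit as the read-out.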

Chain of Calcitonin gene-related peptide type 1 receptor (Homo sapiens) (Q16602 whole entry): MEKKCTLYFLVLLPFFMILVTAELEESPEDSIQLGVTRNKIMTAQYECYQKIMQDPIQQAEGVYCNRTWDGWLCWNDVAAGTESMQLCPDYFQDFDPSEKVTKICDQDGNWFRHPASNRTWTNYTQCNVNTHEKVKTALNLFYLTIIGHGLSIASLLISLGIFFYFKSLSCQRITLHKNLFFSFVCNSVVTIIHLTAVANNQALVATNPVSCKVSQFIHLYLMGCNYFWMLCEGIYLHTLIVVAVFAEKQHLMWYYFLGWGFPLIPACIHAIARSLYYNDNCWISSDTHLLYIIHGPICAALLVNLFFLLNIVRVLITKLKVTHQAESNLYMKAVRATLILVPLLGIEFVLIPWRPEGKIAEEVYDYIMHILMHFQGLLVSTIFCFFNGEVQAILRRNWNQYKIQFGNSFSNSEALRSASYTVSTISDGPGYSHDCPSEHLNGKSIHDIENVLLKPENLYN

Regarding `CC(C)[C@H](NC(=O)[C@H](CC(=O)O)NC(=O)[C@@H](NC(=O)[C@@H]1CCCN1)[C@@H](C)O)C(=O)NCC(=O)N1CCCC1C(=O)N[C@@H](Cc1ccccc1)C(=O)N[C@H]1C[C@H]2C[C@@H](c3ccccc3)C[C@@H](C(N)=O)N2C1=O` (some centres not stated) (HELM PEPTIDE1{P.T.D.V.G.[O=C(C1CCCN1[*:1])[*:2]].F.[NC(=O)[C@@H]1C[C@H](c2ccccc2)C[C@@H]2C[C@H](N[*:1])C(=O)N21]}$$$$V2.0), the outcome in assay [1] was inactive.
The same measure, in the same setting: as for `CC(C)[C@H](NC(=O)[C@H](CC(=O)O)NC(=O)[C@@H](NC(=O)[C@@H]1CCCN1)[C@@H](C)O)C(=O)NCC(=O)N[C@H]1C[C@H]2CCC[C@@H](C(=O)N[C@@H](C)C(=O)N[C@@H](Cc3ccccc3)C(N)=O)N2C1=O`, the entry is “inactive”.
Same read-out and setting: as for `CC(C)[C@H](NC(=O)[C@H](CC(=O)O)NC(=O)[C@@H](NC(=O)[C@@H]1CCCN1)[C@@H](C)O)C(=O)NNC(=O)N1CCC[C@H]1C(=O)N[C@@H](Cc1ccccc1)C(=O)N[C@@H](C)C(=O)N[C@@H](Cc1ccccc1)C(N)=O` (HELM PEPTIDE1{P.T.D.V.[O=C(NN[*:1])[*:2]].P.F.A.F.[am]}$$$$V2.0), the entry is “inactive”.
As to `CC(C)[C@H](NC(=O)[C@H](CC(=O)O)NC(=O)[C@@H](NC(=O)[C@@H]1CCCN1)[C@@H](C)O)C(=O)NCC(=O)N1CCC[C@H]1C(=O)N[C@@H](Cc1ccccc1)C(=O)NN(C)C(=O)N[C@@H](Cc1ccccc1)C(N)=O` (HELM PEPTIDE1{P.T.D.V.G.P.F.[CN(N[*:1])C(=O)[*:2]].F.[am]}$$$$V2.0), in assay [1], the outcome was inactive.
For the compound `C[C@H](NC(=O)[C@H](Cc1ccccc1)NC(=O)[C@@H]1CCCN1C(=O)CNC(=O)[C@@H]1CC[C@@H]2CC[C@H](NC(=O)[C@@H](NC(=O)[C@@H]3CCCN3)[C@H](C)O)C(=O)N21)C(=O)N[C@@H](Cc1ccccc1)C(N)=O`, the outcome in assay [1] was inactive.
Consider `CC(C)[C@H](NC(=O)[C@@H](N)Cc1ccccc1)C(=O)N1CCC[C@H]1C(=O)N[C@H](C(=O)N[C@H]1C[C@H]2CCC[C@@H](C(=O)NCC(=O)N3CCC[C@H]3C(=O)N[C@@H](Cc3ccccc3)C(=O)N[C@@H](C)C(=O)N[C@@H](Cc3ccccc3)C(N)=O)N2C1=O)[C@H](C)O`, for which the outcome in assay [1] and in assay [2] was inactive.
Consider `CC(C)[C@H](NC(=O)N(CC(=O)O)NC(=O)[C@@H](NC(=O)[C@@H]1CCCN1)[C@@H](C)O)C(=O)NCC(=O)N1CCC[C@H]1C(=O)N[C@@H](Cc1ccccc1)C(=O)N[C@@H](C)C(=O)N[C@@H](Cc1ccccc1)C(N)=O` (HELM PEPTIDE1{P.T.[O=C(O)CN(N[*:1])C(=O)[*:2]].V.G.P.F.A.F.[am]}$$$$V2.0), for which the outcome in assay [1] was inactive.
As to `CC(C)[C@H](NC(=O)[C@H](CC(=O)O)NC(=O)[C@@H](NC(=O)C1CCCN1)[C@@H](C)O)C(=O)NCC(=O)N[C@H]1C[C@H]2C[C@@H](c3ccccc3)C[C@@H](C(=O)N[C@@H](C)C(=O)N[C@@H](Cc3ccccc3)C(N)=O)N2C1=O` (some centres not stated), in assay [1], the outcome was inactive.
For the compound `CC(C)[C@H](NC(=O)[C@H](CC(=O)O)NC(=O)[C@@H](NC(=O)[C@@H]1CCCN1C(=O)[C@@H](NC(=O)[C@@H](N)Cc1ccccc1)C(C)C)[C@@H](C)O)C(=O)NCC(=O)N[C@H]1C[C@H]2CCC[C@@H](C(=O)N[C@@H](C)C(=O)N[C@@H](Cc3ccccc3)C(N)=O)N2C1=O`, the outcome in assay [1] and in assay [2] was inactive.
For `CC(C)[C@H](NC(=O)[C@H](CC(=O)O)NC(=O)[C@@H](NC(=O)[C@@H]1CCCN1)[C@@H](C)O)C(=O)NCC(=O)N1CCC[C@H]1C(=O)NN(Cc1ccccc1)C(=O)N[C@@H](C)C(=O)N[C@@H](Cc1ccccc1)C(N)=O` (HELM PEPTIDE1{P.T.D.V.G.P.[O=C(N(Cc1ccccc1)N[*:1])[*:2]].A.F.[am]}$$$$V2.0), the outcome in assay [1] was inactive.
